MC4R antag cAMP: antagonists of human melanocortin 4 receptor (MC4R); P32245; MC4R-expressing cells, MTII-stimulated cAMP, LANCE TR-FRET; inhibition, % at 6.5 µM; actives 0.48% (n = 360,000); AID 540295;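 active means inhibition above its plate's cutoff, the mean of tested wells on that plate plus 3 SD, cut at about 29% in these data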
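Material: U2OS-MC4R stable cell line | Reagent: Melanotan II challenge after compound preincubation | Doses: One concentration, 6.5 µM nominal | Incubation: 30-min compound preincubation, 1-h Melanotan II challenge, 1-h detection, room temperature | Signal: TR-FRET cAMP assay | Replicates: One well per compound, no replicates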
MC4R ag barr: activates human MC4R beta-arrestin recruitment. P32245. U2OS MC4R beta-arrestin complementation, luminescence; percent of melanotan II response, DMSO zero. actives 0.98% (n = 360,000). AID 540308. activation, % at 8.9 µM;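 active means activation above a per-plate cutoff, the mean activation of sample wells on that plate plus 3 SD, cut at about 8% in these data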
NR2E3 ag-1: human photoreceptor-specific nuclear receptor agonism; Q9Y5X4; CHO-S Gal4-NCOR/VP16-NR2E3 two-hybrid, luciferase; inhibition of corepressor binding, % at 3.98 µM; actives 0.35% (n = 360,000);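 active means inhibition above the mean of all tested compounds plus 3 SD, cut at about 70% in these data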;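 further: higher means lower luciferase signal from less NR2E3 corepressor binding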
NR1D1 modulator: modulators of human Rev-erb alpha DNA binding; P20393; Rev-erbα–FITC-DNA binding, fluorescence polarization, 90 min; activity, % at 10 µM; actives 0.79% (n = 370,000);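 active means activity above about 14%, limit read from the data; passing the limit was not always enough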
Target sequence (P20393 whole entry, looked up): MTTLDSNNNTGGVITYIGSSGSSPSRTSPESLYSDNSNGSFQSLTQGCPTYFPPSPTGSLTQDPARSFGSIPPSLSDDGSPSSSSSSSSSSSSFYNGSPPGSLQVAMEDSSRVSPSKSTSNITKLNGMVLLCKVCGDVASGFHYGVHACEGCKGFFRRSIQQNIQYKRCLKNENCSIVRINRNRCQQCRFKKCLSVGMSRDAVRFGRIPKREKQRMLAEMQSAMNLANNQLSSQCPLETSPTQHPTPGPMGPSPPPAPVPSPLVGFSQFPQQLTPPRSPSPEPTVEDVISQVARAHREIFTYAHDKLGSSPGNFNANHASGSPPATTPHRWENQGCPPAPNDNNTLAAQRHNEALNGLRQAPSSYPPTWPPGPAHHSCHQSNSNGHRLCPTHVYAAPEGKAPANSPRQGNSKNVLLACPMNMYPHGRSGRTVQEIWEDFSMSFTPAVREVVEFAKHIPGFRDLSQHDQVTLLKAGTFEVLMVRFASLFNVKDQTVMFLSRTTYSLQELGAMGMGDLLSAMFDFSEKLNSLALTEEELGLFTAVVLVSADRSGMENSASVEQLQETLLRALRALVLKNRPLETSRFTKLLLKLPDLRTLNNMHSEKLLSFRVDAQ
NR2E3 ag-2: activates human photoreceptor nuclear receptor NR2E3 | Q9Y5X4 | GST-NR2E3/biotin-RetCOR TR-FRET, 1536-well | inhibition of corepressor binding, % at 4.78 µM | actives 0.12% (n = 320,000) | AID 2300;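 active means percent inhibition above the cutoff of mean plus 3 SD of all tested compounds, set per screening campaign, cut at about 20% in these data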
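Material: NR2E3–RetCOR corepressor complex / Amount: 1.35 nM GST-NR2E3 / Medium: Tris pH 7.5 / Compound: single nominal compound dose of 4.8 µM / Incubation: 5 h at 4 °C / Technique: TR-FRET, Eu(K)-anti-GST donor, streptavidin-D2 acceptor, ex 340, em 617/671 nm / Read-out basis: percent loss of FRET ratio relative to control wells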
PG9 Ab binder: PG9 antibody binding by small molecule | actives 0.43% (n = 360,000) | TR-FRET gp120-PG9 antibody binding | AID 624416 | inhibition, % at 6.7 µM; in the data active means inhibition above about 8.5%
NR1D1 mod conf: confirmation of modulators of human Rev-erb alpha DNA binding | shares compounds with NR1D1 modulator | Rev-erb alpha FITC-DNA binding, fluorescence polarization, 90 min | actives 61% (n = 3,000) | activation, % at 25 µM;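 active means activation at or above a set limit, or at least 3 SD above the negative control mean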
RORg DNA counter: counter-screen for Rev-erb alpha modulators: RORgamma DNA binding. shares compounds with NR1D1 modulator. purified RORgamma protein-FITC-DNA binding, fluorescence polarization. IC50, µM. actives 8% (n = 910);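 active means Compounds whose fitted half-maximal concentration for disrupting protein-DNA binding is below 10 micromolar; the record names Rev-erb in its text, so the target is in doubt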
Hits are given with their value; . = inactive; / = no result shown; ! = not active in a repeat. A selection: hits, their analogues and other compounds. The true share with any hit is near 2.7%.

SMILES | MC4R antag cAMP | MC4R ag barr | NR2E3 ag-1 | NR1D1 modulator | NR2E3 ag-2 | PG9 Ab binder | NR1D1 mod conf | others
Cc1ccc(-c2cc(-c3ccccc3)nc(Cl)n2)cc1 | . | . | . | . | . | . | /
COc1cc(C(C)=O)ccc1Oc1ncnc2c1cnn2-c1ccc(F)cc1 | . | . | . | 25 | . | . | .
O=C1CCC(c2ccccc2)=NN1Cc1c(F)cccc1Cl | . | . | . | . | . | . | /
CN(Cc1ccco1)C(=O)c1cccc(S(=O)(=O)N2CCN(Cc3ccccc3)CC2)c1 | . | . | . | . | / | . | /
Cc1ccc2[nH]c(C)c(/C=C/c3cc[n+](C)cc3)c2c1 | . | . | . | 235.0 | / | . | 181.8 | RORg DNA counter=.
CCSc1nc(N)c(C#N)c(-c2ccccc2Cl)c1C#N | . | . | . | 24.9 | . | . | 22.3
Cc1cc(-c2nc3cccnc3s2)ccc1NS(=O)(=O)c1ccc2c(c1)OCCO2 | . | . | . | 25.0 | . | . | .
Cc1c(C(=O)Nc2nccs2)oc2ccc(F)cc12 | . | . | . | . | . | . | /
CCc1ccc(NC(=O)COC(=O)CCc2nc3cc(S(=O)(=O)N(CC)CC)ccc3n2C)cc1 | . | . | . | . | . | . | /
Cc1nc(N2CCN(c3ccccn3)CC2)c2c(C)c(C(=O)Nc3ccc(F)cc3Cl)sc2n1 | . | . | . | 34 | . | . | 20
COC(=O)c1c(NC2=NS(=O)(=O)c3ccccc32)sc2c1CCC(C(C)(C)C)C2 (centres undefined) | . | . | . | 29.5 | / | . | 18.7
O=C(Nc1ccc(F)cc1F)c1csc(-c2ccncc2)n1 | . | . | . | . | . | . | /
FC(F)(F)c1ccc(N2CCN(c3cc(-c4ccccc4)nc4ncnn34)CC2)nc1 | . | . | . | . | . | . | /
Cc1cc(-c2ccccc2)c2c(=O)n(-c3ccccc3)[nH]c2n1 | . | . | . | . | . | . | /
COc1cccc(-c2cc3c(=O)n(-c4ccccc4)c(=S)[nH]c3s2)c1 | . | . | . | . | . | . | /
COCCCN1CC(=O)N2C(c3ccc(C)cc3)c3[nH]c4ccccc4c3C[C@H]2C1=O (some centres undefined) | . | . | . | . | . | . | /
COc1ccc(S(=O)(=O)NCc2cccnc2)cc1NC(=O)c1ccc(Cl)cc1 | . | . | . | . | . | . | /
CCCN=C(C)c1c(-c2ccccc2)[nH]n(-c2nc3ccccc3s2)c1=O | . | . | . | 58 | . | . | 40 | RORg DNA counter=8.5
CCOC(=O)CCSc1nc(-c2ccc3c(c2)OCO3)cc(C(F)(F)F)c1C#N | . | . | . | 20.6 | . | . | .
Cc1ccnc(NS(=O)(=O)c2ccc(NC(=O)c3cc(-c4ccc(Br)cc4)nc4ccccc34)cc2)n1 | . | . | . | 39 | . | . | 17
Cc1cccnc1NC(=O)c1cc2ccccc2oc1=O | . | . | . | 43 | . | . | .
Cc1cccc2sc(N(CCCN(C)C)C(=O)c3ccc(S(=O)(=O)N4CCc5ccccc5C4)cc3)nc12 | . | . | . | . | . | . | /
COc1ccc(N2C(=O)c3cccc4c(N(C)CCO)ccc(c34)C2=O)cc1 | . | . | . | 41.6 | / | . | 36.5 | RORg DNA counter=.
N#CCCSCc1ccc(C(=O)O)o1 | . | . | . | . | . | . | /
CCCC(C)NC(=O)Cc1ccc(Br)cc1 (centres undefined) | . | . | . | . | . | . | /
SMILES | MC4R antag cAMP | MC4R ag barr | NR2E3 ag-1 | NR1D1 modulator | NR2E3 ag-2 | PG9 Ab binder | NR1D1 mod conf | others
COc1cccc2c1C(=O)c1c(O)c3c(c(O)c1C2=O)C[C@@](O)(C(C)=O)C[C@@H]3O[C@H]1C[C@H](N)[C@H](O)[C@H](C)O1 | . | . | . | 27.7! | / | . | .
Cc1ccc(C(=O)NN=C2CCCC2)cc1C | . | . | . | . | . | . | /
CSC(=NC#N)N1CCN(c2ccccn2)CC1 | . | . | . | . | . | . | /
CCN(CC)CCN1C(=O)C(=O)/C(=C(/O)c2ccc(OC(C)C)cc2)C1c1cccs1 (centres undefined) | . | . | . | 41 | . | . | 27
CC(=O)c1ccccc1NC(=O)c1cc(S(=O)(=O)N2CCOCC2)ccc1N1CCCC1 | . | . | . | 144.2 | . | . | 145.0 | RORg DNA counter=.
Nc1ncnc(N2CCOCC2)c1N | . | . | . | . | . | . | /
COc1ccc(N/C=C2\C(=O)c3c(sc(C)c3C)N(C)S2(=O)=O)cc1 | . | . | . | 78 | . | . | .
Cc1ccc(N=Nc2c(=O)[nH]n3c(C)cc(C)nc23)cc1 | . | . | . | 17 | . | . | .
Cc1ccc(C2/C(=C(/O)c3cnn(-c4ccccc4)c3C)C(=O)C(=O)N2CCCN2CCOCC2)o1 (centres undefined) | / | / | / | / | . | / | /
Cc1ccc(-n2c(C)cc(C(=O)OCC(=O)N(C)C3CCS(=O)(=O)C3)c2C)cc1 (centres undefined) | . | . | . | . | . | . | /
Cc1nc(N2CCN(c3ccccn3)CC2)c2c(C)c(C(=O)N3CCN(c4cccc(Cl)c4)CC3)sc2n1 | . | . | . | 73 | . | . | 50 | RORg DNA counter=.
O=[N+]([O-])c1ccc2c(c1)C=C1CCCCC1(N1CCCCC1)O2 (centres undefined) | . | . | . | . | . | . | /
C/C(=N\NC(=O)C(=O)Nc1c(C)n(C)n(-c2ccccc2)c1=O)c1ccc(Cl)s1 | . | . | . | . | . | . | /
Cc1cc(C)c2nc(Nc3nc(CSc4nc5ccccc5[nH]4)cc(=O)[nH]3)nc(C)c2c1 | . | . | . | . | / | . | /
N#Cc1cc2cc3c(cc2nc1Cl)OCCO3 | . | . | . | 27 | / | . | 22
CCCc1c(C(=O)Nc2ccc(F)cc2F)cnn1-c1ccccc1 | . | . | . | . | . | . | /
CCOC(=O)c1c(-c2ccc(C)s2)csc1NC(=O)c1cccs1 | . | . | . | 49.5 | . | . | 24.6
CCc1ccc(-c2cc(C)no2)cc1S(=O)(=O)N1CCN(c2ccc(C(C)=O)cc2)CC1 | . | . | . | 27 | . | . | 18
CCOC(=O)/C=C1/SCC(=O)N1CCOc1cccc(Br)c1 | . | . | . | 23.7 | / | . | 11.9
CC(C)c1[nH]nc2c1C(c1ccc3c(c1)OCO3)NC2=O (centres undefined) | / | / | / | 22 | / | . | .
COc1cc(OC)cc(-c2c(Sc3ccccc3)c3cc(-c4ccc(SC)cc4)ccc3n2C)c1 | / | / | . | 29 | / | . | 35 | RORg DNA counter=.
OC(c1ccc(F)c(F)c1)c1ncc(-c2ccc(Cl)cc2)[nH]1 (centres undefined) | . | . | . | . | / | . | /
CCOc1ccc(C(=O)CC(C(=O)O)N2CCN(Cc3ccccc3)CC2)cc1 (centres undefined) | . | . | . | / | . | / | /
